ChEMBL document CHEMBL1833790, “N-(2-{3-[3,5-bis(trifluoromethyl)phenyl]ureido}ethyl)-glycyrrhetinamide (6b): a novel anticancer glycyrrhetinic acid derivative that targets the proteasome and displays anti-kinase activity” (J Med Chem, 2011)
Each block holds one compound with its values, some of them ahead of it. Active and inactive are the calls of the source. No cut-off for these calls is given here.

Assays:
Hs 683 = assay: Growth inhibition in apoptosis-sensitive human Hs683 after 3 days by MTT assay; assay type: functional; conditions: Hs 683, 72 h
How it was run: (§1)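 Cells grown in RPMI with 10% heat-inactivated FCS, 4 mM glutamine, gentamicin and penicillin–streptomycin. Drug exposure 3 days, growth read by MTT colorimetric assay. Nine concentrations from 0.01 to 100 μM in semilog steps, six replicates each; IC50 derived per cell line.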

[1] = biological target: Tyrosine-protein kinase Fyn (Homo sapiens) (UniProt P06241); assay: Inhibition of FYN at 1 uM by radiometric assay
[2] = biological target: Serine/threonine-protein kinase PAK 2 (Homo sapiens) (UniProt Q13177); assay: Inhibition of PAK2 at 1 uM by radiometric assay
[3] = biological target: Tyrosine-protein kinase ZAP-70 (Homo sapiens) (UniProt P43403); assay: Inhibition of ZAP70 at 1 uM by radiometric assay
[4] = biological target: T1, Peroxisome proliferator-activated receptor gamma (Homo sapiens) (UniProt P37231); assay: Activation of PPARgamma activity in human U373 cells at 90 uM after 6 hrs by spectrophotometric analysis relative to control; assay type: cell-based; conditions: U-373MG ATCC, 7 uM, in the assay text read “at 7 uM” for “at 90 uM”
T1 sequence (whole entry): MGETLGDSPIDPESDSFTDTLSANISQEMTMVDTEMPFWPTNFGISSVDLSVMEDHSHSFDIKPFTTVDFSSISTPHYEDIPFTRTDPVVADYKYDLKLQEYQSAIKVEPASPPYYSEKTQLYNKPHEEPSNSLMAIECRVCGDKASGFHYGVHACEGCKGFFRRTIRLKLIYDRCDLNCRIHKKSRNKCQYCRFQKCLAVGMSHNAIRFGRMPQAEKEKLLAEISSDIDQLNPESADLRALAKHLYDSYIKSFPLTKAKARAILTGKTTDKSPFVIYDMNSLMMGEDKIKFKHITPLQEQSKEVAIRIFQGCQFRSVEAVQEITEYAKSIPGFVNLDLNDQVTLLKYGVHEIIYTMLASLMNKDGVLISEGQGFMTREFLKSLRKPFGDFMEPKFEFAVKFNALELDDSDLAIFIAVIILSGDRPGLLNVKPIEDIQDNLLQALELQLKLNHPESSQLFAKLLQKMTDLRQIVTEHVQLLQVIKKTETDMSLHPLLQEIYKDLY
How it was run: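 U373 glioblastoma cells were exposed for 6 h. Nuclear extracts were prepared by hypotonic buffer, NP-40 lysis and a protease-inhibitor extraction buffer. Extracts were bound overnight at 4 °C in a PPAR-γ transcription-factor plate, then probed with primary antibody and HRP anti-rabbit secondary, 1 h each at room temperature. Developer ran 45 min, read at 450 nm. Triplicates, mean ± SD versus control.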

[5] = biological target: Fibroblast growth factor receptor 2 (Homo sapiens) (UniProt P21802); assay: Inhibition of FGFR2 at 1 uM by radiometric assay
How it was run: (§2)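 Radiometric ³³PanQinase activity assay across a panel of 333 protein kinases. Compound added from a 2 × 10⁻⁵ M working solution in 10% DMSO (diluted in water from a 100% DMSO stock), giving 1 μM final in the assay.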

U-373MG ATCC [6] = assay: Inhibition of trypsin-like activity of 20S proteasome in human U373 cells at 0.5 uM after 2 days by bioluminescence assay; assay type: cell-based
How it was run: (§3)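 U373 GBM cells seeded at 5000 cells/mL and grown 48 h, then treated for two days. Cells washed in PBS and permeabilised with 0.025% digitonin. Proteasome-Glo reagent added with Suc-LLVY-Glo (chymotrypsin-like), Z-LRR-Glo (trypsin-like) or Z-nLPnLD-Glo (caspase-like) substrate. Luminescence read after 10 min in the dark and normalised to a parallel MTT viability assay; triplicates. MG-132 at 0.5 μM used as reference.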

[7] = Chemical stability of the compound in MEM cell culture medium after 7 days by HPLC analysis; assay type: physicochemical; conditions: read-out: Stability
How it was run: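 Compound incubated in MEM culture medium at 37 °C for 7 days, then analysed by HPLC on RX-C8 (5 μm) column with MeOH–water 90:10 (0.1% TFA), diode-array detection. Expressed as % of incubated compound recovered.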

U-373MG ATCC [8] = assay: Inhibition of caspase-like activity of 20S proteasome in human U373 cells at 0.5 uM after 2 days by bioluminescence assay; assay type: cell-based; how it was run: as §3
[9] = biological target: Tyrosine-protein kinase Fes/Fps (Homo sapiens) (UniProt P07332); assay: Inhibition of FES at 1 uM by radiometric assay; how it was run: as §2
U-373MG ATCC [10] = assay: Inhibition of chymotrypsin-like activity of 20S proteasome in human U373 cells at 0.5 uM after 2 days by bioluminescence assay; assay type: cell-based; how it was run: as §3
U-373MG ATCC [11] = assay: Inhibition of chymotrypsin-like activity of 20S proteasome in human U373 cells at 60 uM after 2 days by bioluminescence assay; assay type: cell-based; how it was run: as §3
MCF7 = assay: Growth inhibition in apoptosis-sensitive human MCF7 after 3 days by MTT assay; assay type: functional; conditions: MCF7, 72 h; how it was run: as §1
U-373MG ATCC [12] = assay: Inhibition of chymotrypsin-like activity of 20S proteasome in human U373 at 7 uM after 2 days by bioluminescence assay; assay type: cell-based; how it was run: as §3
SK-MEL-28 = assay: Growth inhibition in apoptosis-resistant human SK-MEL-28 after 3 days by MTT assay; assay type: functional; conditions: SK-MEL-28, 72 h; how it was run: as §1
U-373MG ATCC [13] = assay: Inhibition of trypsin-like activity of 20S proteasome in human U373 cells at 60 uM after 2 days by bioluminescence assay; assay type: cell-based; how it was run: as §3
U-373MG ATCC [14] = assay: Cytostatic activity against human U373 cells assessed as accumulation of cells in G1 phase at 10 uM after 48 to 72 hrs by TUNEL-based flow cytometric analysis; assay type: functional, cell-based
How it was run: (§4)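 A549 NSCLC and U373 GBM cells were treated 48 or 72 h and analysed with the APO AF kit. TUNEL labelling ran 1 h at 37 °C, followed by propidium iodide (5 μg/mL) with RNase. Apoptotic fraction and % cells in G1 were measured by flow cytometry. Kit negative/positive controls and 1 μM narciclasine-treated PC-3 cells served as controls.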

[15] = biological target: Ephrin type-B receptor 4 (Homo sapiens) (UniProt P54760); assay: Inhibition of EPHB4 at 1 uM by radiometric assay; how it was run: as §2
A549 [16] = assay: Growth inhibition in apoptosis-resistant human A549 after 3 days by MTT assay; assay type: functional; conditions: A549, 72 h; how it was run: as §1
T98G = assay: Growth inhibition in apoptosis-resistant human T98G after 3 days by MTT assay; assay type: functional; conditions: 72 h; how it was run: as §1
[17] = biological target: ALK tyrosine kinase receptor (Homo sapiens) (UniProt Q9UM73); assay: Inhibition of ALK at 1 uM by radiometric assay; how it was run: as §2
[18] = biological target: Ephrin type-B receptor 1 (Homo sapiens) (UniProt P54762); assay: Inhibition of EPHB1 at 1 uM by radiometric assay; how it was run: as §2
A549 [19] = assay: Induction of apoptosis in human A549 cells assessed as proapoptotic effect at 10 uM after 48 to 72 hrs by TUNEL-based flow cytometric analysis; assay type: functional, cell-based; how it was run: as §4
PC-3 = assay: Growth inhibition in apoptosis-sensitive human PC3 after 3 days by MTT assay; assay type: functional; conditions: PC-3, 72 h; how it was run: as §1
U-373MG ATCC [20] = assay: Induction of apoptosis in human U373 cells assessed as proapoptotic effect at 10 uM after 48 to 72 hrs by TUNEL-based flow cytometric analysis; assay type: functional, cell-based; how it was run: as §4
[21] = biological target: Insulin-like growth factor 1 receptor (Homo sapiens) (UniProt P08069); assay: Inhibition of IGF-R1 at 1 uM by radiometric assay
[22] = biological target: Megakaryocyte-associated tyrosine-protein kinase (Homo sapiens) (UniProt P42679); assay: Inhibition of MATK at 1 uM by radiometric assay
U-373MG ATCC [23] = assay: Inhibition of caspase-like activity of 20S proteasome in human U373 cells at 7 uM after 2 days by bioluminescence assay; assay type: cell-based; how it was run: as §3
U-373MG ATCC [24] = assay: Inhibition of caspase-like activity of 20S proteasome in human U373 cells at 60 uM after 2 days by bioluminescence assay; assay type: cell-based; how it was run: as §3
B16-F10 = assay: Growth inhibition in mouse B16F10 after 3 days by MTT assay; assay type: functional; conditions: B16-F10, 72 h; how it was run: as §1
[25] = biological target: Cytoplasmic tyrosine-protein kinase BMX (Homo sapiens) (UniProt P51813); assay: Inhibition of BMX at 1 uM by radiometric assay; how it was run: as §2
A549 [26] = assay: Cytostatic activity against human A549 cells assessed as accumulation of cells in G1 phase at 10 uM after 48 to 72 hrs by TUNEL-based flow cytometric analysis; assay type: functional, cell-based; how it was run: as §4
[27] = Growth inhibition in apoptosis-resistant human U373 after 3 days by MTT assay; assay type: functional, U-373MG ATCC; conditions: U373 MG, 72 h; how it was run: as §1
U-373MG ATCC [28] = assay: Inhibition of trypsin-like activity of 20S proteasome in human U373 cells at 7 uM after 2 days by bioluminescence assay; assay type: cell-based; how it was run: as §3
[29] = biological target: T1, Peroxisome proliferator-activated receptor gamma (Homo sapiens); assay: Activation of PPARgamma activity in human U373 cells at 90 uM after 6 hrs by spectrophotometric analysis relative to control; conditions: U-373MG ATCC
U-373MG ATCC [30] = assay: Activation of chymotrypsin-like activity of 20S proteasome in human U373 cells at 90 uM after 2 days by bioluminescence assay; assay type: cell-based
How it was run: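 Chymotrypsin-like site, substrate Suc-LLVY-Glo. U373 cells were seeded at 5000 cells/mL for 48 h and exposed two days. After a PBS wash and 0.025% digitonin permeabilisation, Proteasome-Glo reagent was added. Bioluminescence was read after 10 min dark incubation. Triplicates, normalised by a concurrent MTT viability assay run in identical conditions.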

U-373MG ATCC [31] = assay: Activation of caspase-like activity of 20S proteasome in human U373 cells at 90 uM after 2 days by bioluminescence assay; assay type: cell-based
How it was run: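 Caspase-like site, substrate Z-nLPnLD-Glo. U373 cells were plated at 5000 cells/mL for 48 h, then treated two days. Cells were PBS-washed and permeabilised with 0.025% digitonin before Proteasome-Glo reagent was added. Luminescence was read after 10 min in the dark. Triplicates, normalised to a parallel MTT viability assay under identical conditions.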

U-373MG ATCC [32] = assay: Inhibition of trypsin-like activity of 20S proteasome in human U373 cells at 90 uM after 2 days by bioluminescence assay; assay type: cell-based; how it was run: as §3
[33] = Cell cycle arrest in human U373 cells assessed as accumulation of cells in G1 phase at 80 uM after 48 to 72 hrs by TUNEL-based flow cytometric analysis; assay type: functional; conditions: U-373MG ATCC; how it was run: as §4
A549 [34] = assay: Cell cycle arrest in human A549 cells assessed as accumulation of cells in G1 phase at 100 uM after 48 to 72 hrs by TUNEL-based flow cytometric analysis; assay type: functional; how it was run: as §4

Chain of Ephrin type-B receptor 1 (Homo sapiens) (P54762 whole entry): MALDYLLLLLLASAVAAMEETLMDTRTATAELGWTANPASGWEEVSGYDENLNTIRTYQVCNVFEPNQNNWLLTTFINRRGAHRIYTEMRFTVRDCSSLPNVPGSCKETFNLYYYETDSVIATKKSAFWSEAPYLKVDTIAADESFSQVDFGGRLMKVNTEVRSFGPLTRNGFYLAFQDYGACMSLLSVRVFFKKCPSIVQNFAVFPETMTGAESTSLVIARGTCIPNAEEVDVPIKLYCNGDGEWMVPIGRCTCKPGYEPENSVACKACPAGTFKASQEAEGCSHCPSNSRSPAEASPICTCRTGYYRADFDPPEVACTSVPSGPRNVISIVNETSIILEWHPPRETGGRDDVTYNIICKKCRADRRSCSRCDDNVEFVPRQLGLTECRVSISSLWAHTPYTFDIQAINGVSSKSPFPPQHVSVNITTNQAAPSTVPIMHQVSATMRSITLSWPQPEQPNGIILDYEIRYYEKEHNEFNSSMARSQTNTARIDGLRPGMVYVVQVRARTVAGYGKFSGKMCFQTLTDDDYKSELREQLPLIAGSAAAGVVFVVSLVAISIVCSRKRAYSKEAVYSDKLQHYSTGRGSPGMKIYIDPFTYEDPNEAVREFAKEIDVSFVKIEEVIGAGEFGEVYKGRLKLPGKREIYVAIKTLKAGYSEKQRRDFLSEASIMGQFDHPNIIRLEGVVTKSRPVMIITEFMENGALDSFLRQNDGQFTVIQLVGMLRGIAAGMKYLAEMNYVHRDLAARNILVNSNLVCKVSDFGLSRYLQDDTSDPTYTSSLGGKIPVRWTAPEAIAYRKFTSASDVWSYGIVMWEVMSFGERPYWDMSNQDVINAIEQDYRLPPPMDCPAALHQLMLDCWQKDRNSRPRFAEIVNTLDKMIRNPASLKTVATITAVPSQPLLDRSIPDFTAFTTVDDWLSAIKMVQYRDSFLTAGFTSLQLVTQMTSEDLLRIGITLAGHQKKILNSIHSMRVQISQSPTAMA
Chain of Megakaryocyte-associated tyrosine-protein kinase (Homo sapiens) (P42679 whole entry): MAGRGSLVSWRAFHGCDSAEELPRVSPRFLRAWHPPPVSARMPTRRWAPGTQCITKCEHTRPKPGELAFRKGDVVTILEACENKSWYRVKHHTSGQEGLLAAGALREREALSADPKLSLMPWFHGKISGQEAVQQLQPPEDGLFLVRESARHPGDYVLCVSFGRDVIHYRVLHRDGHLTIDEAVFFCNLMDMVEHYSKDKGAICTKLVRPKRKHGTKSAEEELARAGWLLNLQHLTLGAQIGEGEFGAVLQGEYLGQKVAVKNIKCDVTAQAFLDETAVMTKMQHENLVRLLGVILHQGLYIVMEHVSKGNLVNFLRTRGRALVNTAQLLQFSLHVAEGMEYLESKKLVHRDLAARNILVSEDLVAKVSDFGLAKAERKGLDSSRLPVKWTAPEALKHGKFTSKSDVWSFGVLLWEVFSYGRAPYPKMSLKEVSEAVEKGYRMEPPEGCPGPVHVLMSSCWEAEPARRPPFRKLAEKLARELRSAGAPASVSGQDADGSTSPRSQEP
Chain of ALK tyrosine kinase receptor (Homo sapiens) (Q9UM73 19-1620 limits assumed): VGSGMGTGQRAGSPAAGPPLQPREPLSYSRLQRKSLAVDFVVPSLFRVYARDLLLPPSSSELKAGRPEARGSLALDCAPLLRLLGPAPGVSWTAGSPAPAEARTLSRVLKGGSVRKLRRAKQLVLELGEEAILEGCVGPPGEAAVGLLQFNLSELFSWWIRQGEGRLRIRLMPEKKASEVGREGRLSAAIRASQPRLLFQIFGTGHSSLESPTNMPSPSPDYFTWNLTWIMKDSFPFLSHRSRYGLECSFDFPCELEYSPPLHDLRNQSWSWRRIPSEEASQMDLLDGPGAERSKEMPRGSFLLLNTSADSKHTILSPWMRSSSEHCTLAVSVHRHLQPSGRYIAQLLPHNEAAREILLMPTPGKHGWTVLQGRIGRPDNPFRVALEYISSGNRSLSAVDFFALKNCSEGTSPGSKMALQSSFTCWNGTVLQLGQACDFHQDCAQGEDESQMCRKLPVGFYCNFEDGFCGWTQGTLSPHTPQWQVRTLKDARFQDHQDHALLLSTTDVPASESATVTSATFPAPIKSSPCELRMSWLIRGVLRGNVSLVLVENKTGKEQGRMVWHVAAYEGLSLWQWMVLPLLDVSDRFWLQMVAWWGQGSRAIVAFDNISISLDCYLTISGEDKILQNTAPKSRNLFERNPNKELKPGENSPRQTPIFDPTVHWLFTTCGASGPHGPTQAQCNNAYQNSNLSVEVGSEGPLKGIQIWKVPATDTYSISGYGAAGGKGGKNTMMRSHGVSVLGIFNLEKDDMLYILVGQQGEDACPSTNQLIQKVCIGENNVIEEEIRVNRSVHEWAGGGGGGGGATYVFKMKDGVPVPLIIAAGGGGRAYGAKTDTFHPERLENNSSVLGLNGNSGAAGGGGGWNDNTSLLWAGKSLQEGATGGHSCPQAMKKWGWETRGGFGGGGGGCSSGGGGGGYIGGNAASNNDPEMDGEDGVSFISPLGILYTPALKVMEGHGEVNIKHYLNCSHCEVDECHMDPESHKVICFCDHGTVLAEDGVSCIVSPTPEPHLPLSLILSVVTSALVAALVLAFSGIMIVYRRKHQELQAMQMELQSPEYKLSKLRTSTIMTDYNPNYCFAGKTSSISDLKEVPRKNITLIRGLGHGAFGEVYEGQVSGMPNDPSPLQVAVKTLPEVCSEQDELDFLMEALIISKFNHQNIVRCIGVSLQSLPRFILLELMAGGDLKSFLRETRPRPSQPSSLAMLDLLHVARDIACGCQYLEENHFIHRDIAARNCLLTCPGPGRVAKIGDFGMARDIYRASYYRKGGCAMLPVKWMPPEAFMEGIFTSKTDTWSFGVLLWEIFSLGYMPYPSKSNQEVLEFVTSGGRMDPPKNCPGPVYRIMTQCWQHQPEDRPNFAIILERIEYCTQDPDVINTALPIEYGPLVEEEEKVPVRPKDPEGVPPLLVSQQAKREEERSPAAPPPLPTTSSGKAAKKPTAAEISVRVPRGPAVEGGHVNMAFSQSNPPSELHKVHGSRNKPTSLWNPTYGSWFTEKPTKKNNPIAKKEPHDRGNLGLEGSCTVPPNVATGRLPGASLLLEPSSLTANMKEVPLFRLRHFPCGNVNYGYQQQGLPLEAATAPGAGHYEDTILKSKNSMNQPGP
Chain of Tyrosine-protein kinase Fyn (Homo sapiens) (P06241 2-537 limits assumed): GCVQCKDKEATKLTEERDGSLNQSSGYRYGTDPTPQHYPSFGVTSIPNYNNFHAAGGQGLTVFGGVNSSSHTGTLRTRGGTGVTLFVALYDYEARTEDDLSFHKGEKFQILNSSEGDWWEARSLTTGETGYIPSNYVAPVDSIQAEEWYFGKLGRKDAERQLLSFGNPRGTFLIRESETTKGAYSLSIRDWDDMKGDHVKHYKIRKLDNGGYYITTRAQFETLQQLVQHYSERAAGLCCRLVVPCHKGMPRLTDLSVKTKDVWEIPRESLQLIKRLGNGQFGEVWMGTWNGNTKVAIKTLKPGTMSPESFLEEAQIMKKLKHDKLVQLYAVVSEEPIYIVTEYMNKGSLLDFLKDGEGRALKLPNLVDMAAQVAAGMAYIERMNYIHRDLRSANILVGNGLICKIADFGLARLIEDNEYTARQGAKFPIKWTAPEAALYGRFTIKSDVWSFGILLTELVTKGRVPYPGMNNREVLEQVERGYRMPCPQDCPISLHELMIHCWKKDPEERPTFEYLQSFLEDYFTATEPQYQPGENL
Chain of Fibroblast growth factor receptor 2 (Homo sapiens) (P21802 22-821 limits assumed): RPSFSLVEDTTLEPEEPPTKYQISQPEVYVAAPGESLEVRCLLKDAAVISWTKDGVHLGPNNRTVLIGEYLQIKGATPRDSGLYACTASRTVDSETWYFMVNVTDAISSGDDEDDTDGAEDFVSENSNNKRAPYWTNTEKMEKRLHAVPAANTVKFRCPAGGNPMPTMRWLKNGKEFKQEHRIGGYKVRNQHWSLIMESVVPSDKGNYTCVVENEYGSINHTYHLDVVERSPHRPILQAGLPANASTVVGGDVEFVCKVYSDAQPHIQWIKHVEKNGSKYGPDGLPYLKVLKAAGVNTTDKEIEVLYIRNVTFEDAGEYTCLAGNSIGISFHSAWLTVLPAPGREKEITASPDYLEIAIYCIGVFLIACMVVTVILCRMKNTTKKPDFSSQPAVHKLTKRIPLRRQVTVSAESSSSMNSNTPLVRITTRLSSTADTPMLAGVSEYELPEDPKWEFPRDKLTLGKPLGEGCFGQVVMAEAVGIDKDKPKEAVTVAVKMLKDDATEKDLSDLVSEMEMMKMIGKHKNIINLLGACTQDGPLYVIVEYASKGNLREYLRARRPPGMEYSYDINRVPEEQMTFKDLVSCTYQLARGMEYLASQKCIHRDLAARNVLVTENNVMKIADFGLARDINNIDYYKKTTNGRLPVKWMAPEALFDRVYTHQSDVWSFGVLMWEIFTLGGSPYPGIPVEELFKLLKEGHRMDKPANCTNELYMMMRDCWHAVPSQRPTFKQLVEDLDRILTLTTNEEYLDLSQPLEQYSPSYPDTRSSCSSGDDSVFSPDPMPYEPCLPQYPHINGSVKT
Chain of Serine/threonine-protein kinase PAK 2 (Homo sapiens) (Q13177 whole entry): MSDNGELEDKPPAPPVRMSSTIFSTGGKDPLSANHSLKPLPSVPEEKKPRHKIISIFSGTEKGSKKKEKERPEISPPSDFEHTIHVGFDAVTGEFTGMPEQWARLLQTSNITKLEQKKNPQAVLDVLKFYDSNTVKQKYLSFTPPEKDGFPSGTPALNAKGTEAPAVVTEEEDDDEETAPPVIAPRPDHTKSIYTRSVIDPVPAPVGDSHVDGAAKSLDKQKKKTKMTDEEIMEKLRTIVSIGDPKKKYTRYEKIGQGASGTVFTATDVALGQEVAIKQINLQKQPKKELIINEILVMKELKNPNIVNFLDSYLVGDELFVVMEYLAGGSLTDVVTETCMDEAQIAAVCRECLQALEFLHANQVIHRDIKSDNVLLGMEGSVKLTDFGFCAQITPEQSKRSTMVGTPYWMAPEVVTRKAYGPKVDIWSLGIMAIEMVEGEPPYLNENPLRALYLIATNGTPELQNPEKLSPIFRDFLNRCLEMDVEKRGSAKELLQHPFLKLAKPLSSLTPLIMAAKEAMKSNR

inhibition [1]: 72%
inhibition [2]: 51%
inhibition [3]: 67%
Activity [4]: Active
inhibition [5]: 67%
remaining at 168 h [7]: 98%
inhibition [9]: 59%
GI50 (MCF7): 4 µM
GI50 (SK-MEL-28): 9 µM
inhibition [15]: 64%
GI50 (A549 [16]): 7 µM
inhibition [17]: 69%
inhibition [18]: 64%
GI50 (PC-3): 8 µM
inhibition [21]: 64%
inhibition [22]: 50%
GI50 (B16-F10): 4 µM
inhibition [25]: 52%
Compound: CC1(C)[C@@H](O)CC[C@]2(C)[C@H]3C(=O)C=C4[C@@H]5C[C@@](C)(C(=O)NCCNC(=O)Nc6cc(C(F)(F)F)cc(C(F)(F)F)c6)CC[C@]5(C)CC[C@@]4(C)[C@]3(C)CC[C@@H]12
GI50 (Hs 683): 6 µM
inhibition (U-373MG ATCC [6]): Active
inhibition (U-373MG ATCC [8]): Active
inhibition (U-373MG ATCC [10]): Active
inhibition (U-373MG ATCC [11]): Active
inhibition (U-373MG ATCC [12]): Active
inhibition (U-373MG ATCC [13]): Active
Activity (U-373MG ATCC [14]): inactive
GI50 (T98G): 12 µM
Activity (A549 [19]): inactive
Activity (U-373MG ATCC [20]): inactive
inhibition (U-373MG ATCC [23]): Active
inhibition (U-373MG ATCC [24]): Active
Activity (A549 [26]): inactive
GI50 [27]: 6 µM
inhibition (U-373MG ATCC [28]): Active

remaining at 168 h [7]: 98%
GI50 (MCF7): 76 µM
GI50 (SK-MEL-28): 92 µM
Activity [29]: Active
GI50 (A549 [16]): > 100 µM
GI50 (PC-3): 80 µM
GI50 (B16-F10): 37 µM
Compound: CC1(C)[C@@H](O)CC[C@]2(C)[C@H]3C(=O)C=C4[C@@H]5C[C@@](C)(C(=O)O)CC[C@]5(C)CC[C@@]4(C)[C@]3(C)CC[C@@H]12 [ENOXOLONE]
GI50 (Hs 683): 84 µM
Activity (U-373MG ATCC [30]): Active
GI50 (T98G): 85 µM
Activity (U-373MG ATCC [31]): Active
inhibition (U-373MG ATCC [32]): Active
Activity [33]: inactive
Activity (A549 [34]): inactive
GI50 [27]: 83 µM
